Measurements as given in publication PMC4180826 (Scientific Reports, 2014).

What was measured:
[1] = "under the same conditions"; cited from earlier work
[2] = Transmission electron microscopy, aggregation and disaggregation; assay type: physicochemical
Summary of the method: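 Droplets of the peptide, the test compound, or the test compound bound to NK1R at 1:1 molar ratio were placed on carbon-coated holey grids. The NK1R sample alone was negatively stained with sodium phosphotungstate and dried at room temperature for 12 h before TEM imaging.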

[3] = Relaxivity r1, 0.5 T MR system; assay type: physicochemical; conditions: TBS pH 7.4, 50.0 mM Tris, 50.0 mM NaCl, 37 °C, 1-100 μM, inversion recovery, slope of 1/T1 versus concentration
Fe = assay type: binding; conditions: until molar ratio Fe (II) to peptide 1 of 1:1; peptide 1 10.0 μM; TBS pH 7.4
[4] = biological target: probe 1 (terpyridine-Fe (II) complex of the Gd (III)-DOTA peptide 1, a modified substance P); assay: T1 relaxation rate
[5] = biological target: probe 1 (terpyridine-Fe (II) complex of the Gd (III)-DOTA peptide 1, a modified substance P); assay: other fluorescence titration
[6] = biological target: probe 1 (terpyridine-Fe (II) complex of the Gd (III)-DOTA peptide 1, a modified substance P); assay: fluorescence polarisation

Molecule: O=C([O-])CN(CCN(CC(=O)[O-])CC(=O)O)CCN(CC(=O)[O-])CC(=O)O.[Gd+3] [Gd-(DTPA)]
- relaxivity r1, clinical contrast agents [1]: 4.6 mM⁻¹ s⁻¹

Molecule: CC(O)CN1CCN(CC(=O)[O-])CCN(CC(=O)[O-])CCN(CC(=O)[O-])CC1.[Gd+3] (stereo not shown) [Gd-(HP-DO3A)]
- relaxivity r1, clinical contrast agents [1]: 4.3 mM⁻¹ s⁻¹

Molecule: MLGFFQQPKPRKKKKKK(Tpy)K(Tpy)KK(Dye)DOTA [peptide 1]
- length (TEM) ([2]; nanofibers, peptide 1 alone, 10.0 μM in TBS pH 7.4): several hundred nm
- diameter (TEM) ([2]; threadlike network of nanofibers, peptide 1 alone, 10.0 μM in TBS pH 7.4): approximately 3.5 nm
- relaxivity r1 [3]: 11.8 mM⁻¹ s⁻¹
- fluorescence at 610 nm upon addition of Fe (II) ions (Fe): decreased

Molecule: neurokinin-1 receptor (NK1R), recombinant
- stoichiometry N [4]: 1 probe 1:NK1R
- fold increase of the fluorescence intensity of probe 1 at 610 nm [5]: 3 fold
- Kd [6]: 2300 nM

B1: NK1R: recombinant NK1R (TACR1) expressed in Rosetta (DE3), purified using nickel affinity chromatography (protein)
chain: MDNVLPVDSDLSPNISTNTSEPNQFVQPAWQIVLWAAAYTVIVVTSVVGNVVVMWIILAHKRMRTVTNYFLVNLAFAEASMAAFNTVVNFTYAVHNEWYYGLFYCKFHNFFPIAAVFASIYSMTAVAFDRYMAIIHPLQPRLSATATKVVICVIWVLALLLAFPQGYYSTTETMPSRVVCMIEWPEHPNKIYEKVYHICVTVLIYFLPLLVIGYAYTVVGITLWASEIPGDSSDRYHEQVSAKRKVVKMMIVVVCTFAICWLPFHIFFLLPYINPDLYLKKFIQQVYLAIMWLAMSSTMYNPIIYCCLNDRFRLGFKHAFRCCPFISAGDYEGLEMKSTRYLQTQGSVYKVSRLETTISTVVGAHEEEPEDGPKATPSSLDLTSNCSSRSDSKTMTESFSFSSNVLS
- diameter (TEM) ([2]; NK1R multimers, 1.0 μM, stained with sodium phosphotungstate 2.0 wt%, TBS pH 7.4): approximately 3.8 nm
